Data reported in publication PMC3013634 (FEMS microbiology letters, 2009).

Target: T1, sPBP 6 (Escherichia coli, UniProt P08506)
T1 sequence (P08506 28-388 limits assumed): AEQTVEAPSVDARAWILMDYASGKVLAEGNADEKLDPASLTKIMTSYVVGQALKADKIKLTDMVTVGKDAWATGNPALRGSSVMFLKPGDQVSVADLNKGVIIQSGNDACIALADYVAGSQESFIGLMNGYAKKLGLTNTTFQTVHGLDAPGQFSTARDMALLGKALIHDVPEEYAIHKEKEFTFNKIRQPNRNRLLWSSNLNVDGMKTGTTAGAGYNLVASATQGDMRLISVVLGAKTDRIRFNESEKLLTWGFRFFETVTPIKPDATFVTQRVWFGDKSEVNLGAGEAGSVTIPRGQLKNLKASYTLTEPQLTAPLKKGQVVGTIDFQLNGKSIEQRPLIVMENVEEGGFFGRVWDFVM
Assay: acylation rate, fluorescent labelling, SDS-PAGE densitometry
Assay type: binding
Conditions: covalent; labelled compound; active-site serine acylation; 25-100 μM, 30-120 s
Method in brief: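 Enzyme (250 μg) was incubated with BOCILLIN FL at 25, 50 or 100 μM for 30–120 s, then run on 12% SDS-PAGE and fluorescence-scanned (488/526 nm). Pseudo-first-order ka came from bound density relative to saturation, and k2/K from the slope of ka versus concentration.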

Cc1cc(C)n2c1C=C1C=CC(CCC(=O)Nc3ccc(OCC(=O)N[C@@H]4C(=O)N5[C@@H]4SC(C)(C)[C@@H]5C(=O)[O-])cc3)=[N+]1[B-]2(F)F.[Na+] [BOCILLIN FL]
k2/K / M^-1 s^-1: 1900 ± 65.5 M⁻¹ s⁻¹
